This is a sample that favours compounds with a hit; in the whole collection about 8.7% have one here.
Cav3 T inh: human Cav3.2 channel inhibition, primary screen; B-score at 10 µM; actives 4% (n = 100,000); Cav3.2-expressing cells, Fluo-4 calcium fluorescence FDSS; stronger effect = lower value;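 active = single-dose well whose peak fluorescence ratio is a statistical outlier from its plate by either plate-standardised score or position-corrected B-score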
Target sequence (O95180 whole entry, looked up): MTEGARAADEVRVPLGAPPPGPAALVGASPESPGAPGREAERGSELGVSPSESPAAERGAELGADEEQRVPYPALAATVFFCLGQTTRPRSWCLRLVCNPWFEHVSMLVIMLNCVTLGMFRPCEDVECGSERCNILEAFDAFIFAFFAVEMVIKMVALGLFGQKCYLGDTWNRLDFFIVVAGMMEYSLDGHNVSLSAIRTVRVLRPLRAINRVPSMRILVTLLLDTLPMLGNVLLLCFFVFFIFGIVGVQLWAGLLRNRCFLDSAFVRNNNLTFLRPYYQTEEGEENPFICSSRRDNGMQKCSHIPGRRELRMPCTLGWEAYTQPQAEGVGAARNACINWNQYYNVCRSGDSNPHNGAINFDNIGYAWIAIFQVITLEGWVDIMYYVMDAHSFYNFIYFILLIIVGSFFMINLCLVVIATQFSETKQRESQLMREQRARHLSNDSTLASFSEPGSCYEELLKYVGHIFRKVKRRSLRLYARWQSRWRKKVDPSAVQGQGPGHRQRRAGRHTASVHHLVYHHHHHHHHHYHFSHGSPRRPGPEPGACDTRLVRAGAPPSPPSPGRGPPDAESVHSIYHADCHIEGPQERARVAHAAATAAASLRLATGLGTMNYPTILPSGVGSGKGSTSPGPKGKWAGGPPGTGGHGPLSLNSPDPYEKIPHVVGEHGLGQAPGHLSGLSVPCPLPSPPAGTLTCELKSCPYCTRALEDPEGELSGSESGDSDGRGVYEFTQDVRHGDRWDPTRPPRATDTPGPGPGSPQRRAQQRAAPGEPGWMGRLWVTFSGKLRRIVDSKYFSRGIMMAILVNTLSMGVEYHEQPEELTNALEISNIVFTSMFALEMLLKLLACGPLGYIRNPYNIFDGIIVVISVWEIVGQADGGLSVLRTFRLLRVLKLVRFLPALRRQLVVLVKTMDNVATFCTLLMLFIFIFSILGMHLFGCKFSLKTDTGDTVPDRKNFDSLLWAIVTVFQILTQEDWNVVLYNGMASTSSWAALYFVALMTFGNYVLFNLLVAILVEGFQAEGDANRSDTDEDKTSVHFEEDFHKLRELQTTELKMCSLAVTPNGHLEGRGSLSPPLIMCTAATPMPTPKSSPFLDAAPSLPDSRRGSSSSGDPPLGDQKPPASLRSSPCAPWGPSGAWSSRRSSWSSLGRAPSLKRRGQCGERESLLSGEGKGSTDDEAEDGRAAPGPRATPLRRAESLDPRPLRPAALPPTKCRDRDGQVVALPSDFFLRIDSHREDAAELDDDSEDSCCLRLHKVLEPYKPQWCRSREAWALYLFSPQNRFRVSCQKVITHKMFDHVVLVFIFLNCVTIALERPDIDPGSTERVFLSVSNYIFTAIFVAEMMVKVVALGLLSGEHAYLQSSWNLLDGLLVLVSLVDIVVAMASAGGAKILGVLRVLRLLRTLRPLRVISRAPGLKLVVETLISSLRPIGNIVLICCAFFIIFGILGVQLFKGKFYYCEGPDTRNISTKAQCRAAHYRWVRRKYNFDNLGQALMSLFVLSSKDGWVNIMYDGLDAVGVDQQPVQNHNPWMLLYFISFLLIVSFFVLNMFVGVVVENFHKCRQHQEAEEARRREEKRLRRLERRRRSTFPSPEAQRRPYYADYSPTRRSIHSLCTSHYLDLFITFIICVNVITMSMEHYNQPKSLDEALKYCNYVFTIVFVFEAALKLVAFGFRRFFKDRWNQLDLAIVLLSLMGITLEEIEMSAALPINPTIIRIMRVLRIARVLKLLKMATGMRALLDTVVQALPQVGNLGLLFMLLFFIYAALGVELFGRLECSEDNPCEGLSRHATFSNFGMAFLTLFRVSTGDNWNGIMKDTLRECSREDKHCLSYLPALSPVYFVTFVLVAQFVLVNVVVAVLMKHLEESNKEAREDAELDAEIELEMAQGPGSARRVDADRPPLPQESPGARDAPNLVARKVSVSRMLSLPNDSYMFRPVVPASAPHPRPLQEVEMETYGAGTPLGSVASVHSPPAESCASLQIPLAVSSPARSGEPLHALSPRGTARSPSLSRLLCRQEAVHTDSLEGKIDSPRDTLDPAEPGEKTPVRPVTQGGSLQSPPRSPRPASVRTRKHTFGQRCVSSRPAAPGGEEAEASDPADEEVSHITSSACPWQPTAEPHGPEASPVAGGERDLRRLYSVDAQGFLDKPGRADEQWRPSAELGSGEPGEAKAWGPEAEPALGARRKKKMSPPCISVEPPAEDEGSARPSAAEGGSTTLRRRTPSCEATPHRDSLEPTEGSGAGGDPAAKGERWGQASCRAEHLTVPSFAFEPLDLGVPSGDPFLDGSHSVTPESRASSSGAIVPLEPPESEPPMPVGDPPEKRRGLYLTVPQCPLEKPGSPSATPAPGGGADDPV
PostGolgi yeast: growth inhibition of a yeast mutant, post-Golgi transport screen. post-Golgi transport phenotypic cell assay. inhibition, % at 10 µM. actives 0.9% (n = 98,000). AID 739;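 note: yeast cells grown in 1536-well plates; yeast grown about 18 h at 30C before absorbance read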
PTK2B oligo ant: blocks oligomerization of human Pyk2 in cells. Q14289. Q293 cells, Pyk2 FERM NanoBiT luminescence; stronger effect = lower value. z-score (the deposit names both 25 µM and 10 µM). actives 0.83% (n = 99,000);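 active = Z-score of -3 or lower, scaled per plate to the spread of control and sample wells; inactive = z-score above -3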;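 note: negative z-score means lost luminescence so less FERM oligomerization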
PostGolgi ctrl: yeast control strain growth, post-Golgi counter-screen. efflux-deficient yeast background strain, growth absorbance A615, 16 h. inhibition, % at 10 µM. actives 5% (n = 98,000)
Ecoli WT expand: blocks growth of wild type E. coli BW25113; OD600 absorbance; growth inhibition, % at 100 µM; actives 0.15% (n = 98,000);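 active = growth inhibition above about 50% at one test dose, limit read from the data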;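 note: growth measured after 20 h incubation at 37 °C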
Ecoli tolC: growth inhibitors of E. coli BW25113 tolC mutant; OD615; growth inhibition, % at 10 µM (by protocol); actives 2.2% (n = 65,000); AID 573;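 active = growth inhibition at or above a cutoff equal to the mean over every tested compound plus 3 SD, cut at about 60% in these data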;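 note: growth measured after 20 h incubation at 37 °C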
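Test system – E. coli BW25113 ΔtolC::kan, tolC deletion mutant strain · Detection – OD at 615 nm · Buffer or medium – LB with kanamycin 50 µg/mL · Times – 20 h compound exposure of bacteria at 37 °C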
Active calls of the source: *; nt = no result given. Cut-off read from the data, not from the text of the source, unless noted: active = inhibition above about 30%; inactive = the rest.

SMILES	Cav3 T inh	PostGolgi yeast	PTK2B oligo ant	PostGolgi ctrl	Ecoli WT expand	Ecoli tolC
CC(C(=O)NCc1ccc2c(c1)OCO2)N1c2cccc3cccc(c23)S1(=O)=O (stereo not drawn)	-5.1*	-6	-0.65	18	-9	8
CCC(C)c1ccc(NC(=O)COC(=O)C2=COCCO2)cc1 (stereo not drawn)	-0.28	-4	0.2	4	3	nt
O=C(Nc1ncc(Cc2cc(Cl)ccc2Cl)s1)c1ccc([N+](=O)[O-])cc1	-2.4	7	-1	31*	-4	nt
COc1ccc(CC(=O)Nc2c3c(nn2-c2cccc(Cl)c2)CS(=O)(=O)C3)cc1	-0.88	-2	-0.04	34*	-3	-5
CCCCN(C)S(=O)(=O)c1ccc(C(=O)Nc2nnc(-c3cccs3)o2)cc1	nt	15	nt	7	1	100*
Cc1cc(/C=N\NC(=O)CC(=O)NC2CCCCC2)c(C)n1-c1ccc(Cl)cc1	-5.7*	0	0.19	26	-3	nt
Cc1ccccc1C(=O)c1cccn1CC(=O)NCCN1CCN(c2cccc(C)c2C)CC1	-2	1	1.1	13	-2	nt
COc1cccc(C(=O)Nc2nc(-c3ccc(S(=O)(=O)N4CCOCC4)cc3)cs2)c1	nt	16	-3.3*	3	-11	29
CC(C)COC(=O)N1CC(O)CC1C(=O)O (stereo not drawn)	-0.033	4	0.81	4	-14	5
CC1=C(C(=O)OCC(C)C)C(c2cccc(F)c2)N2C(=O)C(C)SC2=N1 (stereo not drawn)	-6.1*	3	0.1	22	-3	12
CCN(CC)c1ccc(/C=c2/sc3nnc(-c4ccccc4C)n3c2=O)cc1	-2.9	-5	-0.58	2	-24	nt
CCOC(=O)C1CCCCN1C(=O)CCc1c(C)nc2cc(-c3ccccc3)nn2c1C (stereo not drawn)	nt	3	nt	77*	-4	17
CCN(CCCNC(=O)C1CCN(S(=O)(=O)c2cnc[nH]2)CC1)c1cccc(C)c1	0.23	12	-0.72	-4	9	-11
Cc1nc(NS(=O)(=O)c2ccc(Br)cc2)c2c3c(sc2n1)CCC3	-4.6*	-4	-2.7	33*	-2	nt
Clc1ccc(Cc2noc(-c3cccs3)n2)cc1	-0.055	-4	-0.25	18	-7	14
Cc1cc(C)n(-c2nc(NC(C)(C)C)nc(NC(C)(C)C)n2)n1	0.79	9	0.47	41*	-8	21
COCCN(CCOC)C(=O)c1cc2sc3ccccc3c2s1	-1.1	-10	-2.4	1	8	17
Cc1nn(Cc2ccc(Cl)cc2Cl)c(C)c1NC(=O)c1ccc(COc2cc(Cl)ccc2Cl)o1	-5.2*	-13	-0.13	13	-14	nt
C[C@@H](Oc1ccccc1)c1nnn(Cc2ccccc2)c1-c1c([C@@H](C)Oc2ccccc2)nnn1Cc1ccccc1	-1.1	nt	nt	nt	nt	nt
Cc1ccc(-c2noc(CCC(=O)Nc3ccccc3C)n2)cc1	-0.81	-3	-0.1	11	-5	-1
Cc1nc2ccccc2n1CCC(=O)O	-0.12	-9	0.33	-1	-5	nt
Cc1ccc(COn2c(-c3ccc(Cl)cc3)nc3ccc([N+](=O)[O-])cc32)cc1	-1.9	1	-2.5	17	-9	nt
COCCN(Cc1cc2cccc(C)c2[nH]c1=O)C(=O)c1ccccc1	-0.019	6	0.26	35*	-5	-12
CC1CCN(CC(O)COCCC23CC4CC(CC(C4)C2)C3)CC1 (stereo not drawn)	-0.96	13	0.29	20	20	nt
CC(=O)N(CCC(Cc1ccccc1)c1ccc2c(c1)OCO2)Cc1ccccc1F (stereo not drawn)	nt	-10	-1.4	36*	0	nt
SMILES	Cav3 T inh	PostGolgi yeast	PTK2B oligo ant	PostGolgi ctrl	Ecoli WT expand	Ecoli tolC
Cc1cccc(N2CCN(C(=O)Cc3cn(C)c4ccccc34)CC2)c1C	-4.9	8	-0.6	43*	-9	nt
CCCCSc1nnc2nc(C)cc(C)n12	0.65	9	0.3	19	1	-14
CC(=O)C1=C(C)NC(=O)NC1c1ccc(OC2CCCC2)cc1 (stereo not drawn)	2.6	-5	1.7	1	-2	3
O=C1CCCc2ccccc2N1Cc1cccc(Cl)c1	nt	16	-0.63	27	9	nt
CC(=O)c1c(C)nc2ccccn12	nt	11	0.36	8	7	-18
CCOC(=O)C1=C(CNCCc2ccc(Cl)cc2)NC(=O)NC1c1ccc2c(c1)OCO2 (stereo not drawn)	-4.6*	-5	-1.1	8	-10	20
CCOC(=O)N1CCN(C(=O)CSCC(=O)Nc2nc(-c3ccccc3)cs2)CC1	-2.7	nt	-1.6	nt	nt	12
Clc1ccc(OCc2nn3c(C4CCCCC4)nnc3s2)c(Cl)c1	-0.13	1	-1	39*	-7	15
COc1ccc(CCNC(=O)c2nnc(Cc3c(F)cccc3Cl)o2)cc1OC	0.11	0	0.26	27	-3	-13
Cc1ccccc1N1C(=O)C(Oc2ccc(Cl)cc2)C1CNC(C)(C)C (stereo not drawn)	nt	nt	-1.1	nt	nt	nt
O=C(N/N=C/c1ccc(OC(F)F)cc1)c1ccc(Br)cc1	nt	nt	0.25	nt	nt	nt
COc1ccccc1CCNCc1ccc(OC)c(OCc2ccccc2)c1	-4.8*	0	1.2	-2	6	nt
CCCc1nc(SC2CCCC2)c2c(=O)n(C)c(=O)n(C)c2n1	-0.2	22	nt	18	-2	84*
CCOc1ccc(NC(=O)C(C)Oc2ccccc2C(=O)Nc2ccc(C)c(Cl)c2)cc1 (stereo not drawn)	-0.087	4	-0.53	1	-7	nt
CCOC(=O)N1CCC2(CC1)C(C#N)=C(N)Oc1c2sc2nc(C)cc(C)c12	0.33	10	0.01	55*	-3	40
O=C(O)/C=C/C(=O)NNC(=O)c1ccc(Br)cc1	nt	nt	0.61	nt	nt	nt
c1ccc(-n2nnnc2Oc2ccc(-c3nnco3)cc2)cc1	nt	0	2.3	42*	-5	2
COc1ccc(CSc2nnnn2C)cc1F	0.088	-4	-0.31	-8	12	-11
CC(C)[C@@H]1NC(=O)c2cc([N+](=O)[O-])cc(I)c2NCCCC[C@@H](C(=O)NC(CC(=O)O)C(N)=O)NC(=O)[C@H](CO)NC1=O (stereo partly drawn)	-0.019	nt	nt	nt	nt	nt
Cc1ccccc1C(=O)Nc1nc(=S)ss1	-5*	6	0.91	18	21	nt
CC(=O)c1c(C)n([O-])c2ccc(C)cc2[n+]1=O	nt	18	0.46	12	53*	72*
O=C1CN=C(Nc2ccccc2Cl)N1Cc1ccc2c(c1)OCO2	0.0054	nt	-1.3	nt	nt	nt
COc1ccccc1C(=O)OCc1c(F)cccc1Cl	-1.9*	0	-0.96	14	3	nt
O=C(NCc1ccc2c(c1)OCO2)c1cc(-c2ccccc2)on1	-4.6*	-4	0.46	5	-9	18
COc1ccc(-n2c(Cc3cccn3C)nnc2SCC(=O)Nc2ccc(F)cc2)cc1	-8.6*	-8	nt	13	-5	27
